According to ChEMBL document CHEMBL1148220, “Antineoplastic agents. 529. Isolation and structure of nootkastatins 1 and 2 from the Alaskan yellow cedar Chamaecyparis nootkatensis” (2004):
≈ marks a conversion by molar mass, not a printed value. Calls of active or inactive are those of the source. The calls are words filed in the database; no cut-off is given here.

Tests used:
Cryptococcus neoformans [1] = experiment: Antimicrobial activity against Cryptococcus neoformans ATCC 90122 after 24 hrs by broth microdilution assay in presence of 25% human serum; assay type: functional; conditions: ATCC 90112, 24 h, in the assay text read “ATCC 90112” for “ATCC 90122”
Procedure, shortened: (§1)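 For yeasts, NCCLS broth microdilution was run in medium supplemented with 25% heat-inactivated, filter-sterilized normal human serum. Compounds were reconstituted in sterile DMSO and diluted in medium just before the assay. MIC was the lowest concentration giving optically clear wells.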

Candida albicans [2] = experiment: Antimicrobial activity against Candida albicans ATCC 90028 after 48 hrs by broth microdilution assay in presence of 25% human serum; assay type: functional; conditions: ATCC 90028, 48 h; procedure, shortened: as §1
Staphylococcus aureus [3] = experiment: Antimicrobial activity against Staphylococcus aureus ATCC 29213 after 24 hrs by broth microdilution assay in presence of 25% human serum; assay type: functional; conditions: ATCC 29213, 24 h
Procedure, shortened: (§2)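 Bacteria were tested by NCCLS broth microdilution in medium containing 25% heat-inactivated, filter-sterilized normal human serum. Compounds were dissolved in sterile DMSO and diluted in medium immediately before use. MIC was the lowest concentration with no visible growth (optically clear). Assays were repeated on separate days.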

Streptococcus pneumoniae [4] = experiment: Antimicrobial activity against Streptococcus pneumoniae ATCC 6303 after 24 hrs by broth microdilution assay in presence of 25% human serum; assay type: functional; conditions: ATCC 6303, 24 h; procedure, shortened: as §2
Enterococcus faecalis [5] = experiment: Antimicrobial activity against Enterococcus faecalis ATCC 29212 after 24 hrs by broth microdilution assay in presence of 25% human serum; assay type: functional; conditions: ATCC 29212, 24 h; procedure, shortened: as §2
Micrococcus luteus [6] = experiment: Antimicrobial activity against Micrococcus luteus Presque Isle 456 after 24 hrs by broth microdilution assay in presence of 25% human serum; assay type: functional; procedure, shortened: as §2
Escherichia coli [7] = experiment: Antimicrobial activity against Escherichia coli ATCC 25922 after 24 hrs by broth microdilution assay in presence of 25% human serum; assay type: functional; conditions: ATCC 25922, 24 h; procedure, shortened: as §2
Enterobacter cloacae [8] = experiment: Antimicrobial activity against Enterobacter cloacae ATCC 13047 after 24 hrs by broth microdilution assay in presence of 25% human serum; assay type: functional; conditions: ATCC 13047, 24 h; procedure, shortened: as §2
[9] = tested on: Stenotrophomonas maltophilia; experiment: Antimicrobial activity against Stenotrophomonas maltophilia ATCC 13637 after 24 hrs by broth microdilution assay in presence of 25% human serum; assay type: functional; conditions: ATCC 13637, 24 h; procedure, shortened: as §2
Neisseria gonorrhoeae [10] = experiment: Antimicrobial activity against Neisseria gonorrhoeae ATCC 49226 after 24 hrs by broth microdilution assay in presence of 25% human serum; assay type: functional; conditions: ATCC 49226, 24 h; procedure, shortened: as §2
Cryptococcus neoformans [11] = experiment: Antimicrobial activity against fluconazole-resistant Cryptococcus neoformans after 48 hrs by broth microdilution assay in presence of 25% human serum; assay type: functional
Nakaseomyces glabratus = experiment: Antimicrobial activity against Candida glabrata after 48 hrs by broth microdilution assay in presence of 25% human serum; assay type: functional; procedure, shortened: as §1
Staphylococcus aureus [12] = experiment: Antimicrobial activity against methicillin-resistant Staphylococcus aureus after 24 hrs by broth microdilution assay in presence of 25% human serum; assay type: functional
Procedure, shortened: as §2, with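 “Bacterial” for “Bacteria were tested by”, “microdilution run” for “microdilution”, “with” for “containing”, “taken up” for “dissolved”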

[13] = tested on: Staphylococcus epidermidis; experiment: Antimicrobial activity against Staphylococcus epidermidis ATCC 49461 after 24 hrs by broth microdilution assay in presence of 25% human serum; assay type: functional; conditions: ATCC 49461, 24 h; procedure, shortened: as §2
Streptococcus pneumoniae [14] = experiment: Antimicrobial activity against penicillin-resistant Streptococcus pneumoniae after 24 hrs by broth microdilution assay in presence of 25% human serum; assay type: functional
Procedure, shortened: as §2, with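 “Bacterial” for “Bacteria were tested by”, “microdilution run” for “microdilution”, “with” for “containing”, “taken up” for “dissolved”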

Streptococcus pyogenes = experiment: Antimicrobial activity against penicillin-resistant Streptococcus pyogenes after 24 hrs by broth microdilution assay in presence of 25% human serum; assay type: functional
Procedure, shortened: as §2, with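 “Bacterial” for “Bacteria were tested by”, “microdilution run” for “microdilution”, “with” for “containing”, “taken up” for “dissolved”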

Enterococcus faecium = experiment: Antimicrobial activity against vancomycin-resistant Enterococcus faecium after 24 hrs by broth microdilution assay in presence of 25% human serum; assay type: functional
Procedure, shortened: as §2, with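 “Bacterial” for “Bacteria were tested by”, “microdilution run” for “microdilution”, “with” for “containing”, “taken up” for “dissolved”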

Rhodococcus sp. = experiment: Antimicrobial activity against Rhodococcus sp. after 24 hrs by broth microdilution assay in presence of 25% human serum; assay type: functional; conditions: Rhodococcus sp. (in: high G+C Gram-positive bacteria); procedure, shortened: as §2
MCF7 = experiment: Cytotoxicity against human MCF7 cells after 48 hrs by SRB assay; assay type: functional; conditions: MCF7, 48 h
P388 = experiment: Cytotoxicity against mouse P388 cells; assay type: functional; conditions: read-out: ED50 (the source's name)
BXPC-3 = experiment: Cytotoxicity against human BxPC3 cells after 48 hrs by SRB assay; assay type: functional; conditions: BXPC-3, 48 h
SF-268 = experiment: Cytotoxicity against human SF268 cells after 48 hrs by SRB assay; assay type: functional; conditions: SF-268, 48 h
NCI-H460 = experiment: Cytotoxicity against human NCI-H460 cells after 48 hrs by SRB assay; assay type: functional; conditions: NCI-H460, 48 h
KM-20L2 = experiment: Cytotoxicity against human KM20L2 cells after 48 hrs by SRB assay; assay type: functional; conditions: KM-20L2, 48 h
DU-145 = experiment: Cytotoxicity against human DU145 cells after 48 hrs by SRB assay; assay type: functional; conditions: DU-145, 48 h
Cryptococcus neoformans [15] = experiment: Antimicrobial activity against Cryptococcus neoformans ATCC 90122 after 24 hrs by broth microdilution assay; assay type: functional; conditions: ATCC 90112, 24 h, in the assay text read “ATCC 90112” for “ATCC 90122”
Procedure, shortened: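 Yeasts were tested by NCCLS broth microdilution. Compounds were dissolved in a small volume of sterile DMSO and diluted in the appropriate medium immediately before testing. MIC was the lowest concentration inhibiting all visible growth (optically clear). Assays were repeated on separate days.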

Candida albicans [16] = experiment: Antimicrobial activity against Candida albicans ATCC 90028 at 64 ug/mL after 48 hrs by broth microdilution assay; assay type: functional, organism-based
Staphylococcus aureus [17] = experiment: Antimicrobial activity against Staphylococcus aureus ATCC 29213 after 24 hrs by broth microdilution assay; assay type: functional; conditions: ATCC 29213, 24 h
Procedure, shortened: (§3)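 Bacterial MICs were determined by NCCLS broth microdilution. Compounds were dissolved in a small volume of sterile DMSO and diluted in the appropriate medium just before testing. MIC was the lowest concentration giving no visible growth (optically clear). Assays were repeated on separate days.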

Streptococcus pneumoniae [18] = experiment: Antimicrobial activity against Streptococcus pneumoniae ATCC 6303 after 24 hrs by broth microdilution assay; assay type: functional; conditions: ATCC 6303, 24 h; procedure, shortened: as §3
Enterococcus faecalis [19] = experiment: Antimicrobial activity against Enterococcus faecalis ATCC 29212 after 24 hrs by broth microdilution assay; assay type: functional; conditions: ATCC 29212, 24 h; procedure, shortened: as §3
Micrococcus luteus [20] = experiment: Antimicrobial activity against Micrococcus luteus Presque Isle 456 after 24 hrs by broth microdilution assay; assay type: functional; procedure, shortened: as §3
Escherichia coli [21] = experiment: Antimicrobial activity against Escherichia coli ATCC 25922 at 64 ug/mL after 24 hrs by broth microdilution assay; assay type: functional, organism-based
Enterobacter cloacae [22] = experiment: Antimicrobial activity against Enterobacter cloacae ATCC 13047 at 64 ug/mL after 24 hrs by broth microdilution assay; assay type: functional, organism-based
[23] = tested on: Stenotrophomonas maltophilia; experiment: Antimicrobial activity against Stenotrophomonas maltophilia ATCC 13637 at 64 ug/mL after 24 hrs by broth microdilution assay; assay type: functional, organism-based
Neisseria gonorrhoeae [24] = experiment: Antimicrobial activity against Neisseria gonorrhoeae ATCC 49226 at 64 ug/mL after 24 hrs by broth microdilution assay; assay type: functional; conditions: ATCC 49226, 24 h

CO[C@H]1C[C@H]2C(C)(C)CCC[C@]2(C)c2ccc(O)c(C(C)C)c21 [NOOTKASTATIN 1]
MIC (Cryptococcus neoformans [1]): > 64 µg/mL | MIC (Candida albicans [2]): > 64 µg/mL | MIC (Staphylococcus aureus [3]): > 64 µg/mL | MIC (Streptococcus pneumoniae [4]): > 64 µg/mL | MIC (Enterococcus faecalis [5]): > 64 µg/mL | MIC (Micrococcus luteus [6]): > 64 µg/mL | MIC (Escherichia coli [7]): > 64 µg/mL | MIC (Enterobacter cloacae [8]): > 64 µg/mL | MIC [9]: > 64 µg/mL | MIC (Neisseria gonorrhoeae [10]): > 64 µg/mL | MIC (Cryptococcus neoformans [11]): > 64 µg/mL | MIC (Nakaseomyces glabratus): > 64 µg/mL | MIC (Staphylococcus aureus [12]): > 64 µg/mL | MIC [13]: > 64 µg/mL | MIC (Streptococcus pneumoniae [14]): > 64 µg/mL | MIC (Streptococcus pyogenes): > 64 µg/mL | MIC (Enterococcus faecium): > 64 µg/mL | MIC (Rhodococcus sp.): > 64 µg/mL | GI50 (MCF7): 2 µg/mL (≈ 6.32 µM) | EC50 (P388): 1.5 µg/mL (≈ 4.74 µM) | GI50 (BXPC-3): 2.1 µg/mL (≈ 6.64 µM) | GI50 (SF-268): 0.85 µg/mL (≈ 2.69 µM) | GI50 (NCI-H460): 0.75 µg/mL (≈ 2.37 µM) | GI50 (KM-20L2): 0.98 µg/mL (≈ 3.1 µM) | GI50 (DU-145): 1.1 µg/mL (≈ 3.48 µM) | MIC (Cryptococcus neoformans [15]): 64 µg/mL (≈ 202 µM) | Activity (Candida albicans [16]): inactive | MBC (Staphylococcus aureus [17]): 32 µg/mL (≈ 101 µM) | MIC (Staphylococcus aureus [17]): 8 µg/mL (≈ 25.3 µM) | MBC (Streptococcus pneumoniae [18]): 64 µg/mL (≈ 202 µM) | MIC (Streptococcus pneumoniae [18]): 64 µg/mL (≈ 202 µM) | MBC (Enterococcus faecalis [19]): 16 µg/mL (≈ 50.6 µM) | MIC (Enterococcus faecalis [19]): 4 µg/mL (≈ 12.6 µM) | MBC (Micrococcus luteus [20]): 8 µg/mL (≈ 25.3 µM) | MIC (Micrococcus luteus [20]): 2 µg/mL (≈ 6.32 µM) | Activity (Escherichia coli [21]): inactive | Activity (Enterobacter cloacae [22]): inactive | Activity [23]: inactive | MBC (Neisseria gonorrhoeae [24]): 4 µg/mL (≈ 12.6 µM) | MIC (Neisseria gonorrhoeae [24]): 2 µg/mL (≈ 6.32 µM)

CC(C)O[C@@H]1C[C@H]2C(C)(C)CCC[C@]2(C)c2ccc(O)c(C(C)C)c2O1 [NOOTKASTATIN 2]
MIC (Cryptococcus neoformans [1]): > 64 µg/mL | MIC (Candida albicans [2]): > 64 µg/mL | MIC (Staphylococcus aureus [3]): > 64 µg/mL | MIC (Streptococcus pneumoniae [4]): > 64 µg/mL | MIC (Enterococcus faecalis [5]): > 64 µg/mL | MIC (Micrococcus luteus [6]): > 64 µg/mL | MIC (Escherichia coli [7]): > 64 µg/mL | MIC (Enterobacter cloacae [8]): > 64 µg/mL | MIC [9]: > 64 µg/mL | MIC (Neisseria gonorrhoeae [10]): > 64 µg/mL | MIC (Cryptococcus neoformans [11]): > 64 µg/mL | MIC (Nakaseomyces glabratus): > 64 µg/mL | MIC (Staphylococcus aureus [12]): > 64 µg/mL | MIC [13]: > 64 µg/mL | MIC (Streptococcus pneumoniae [14]): > 64 µg/mL | MIC (Streptococcus pyogenes): > 64 µg/mL | MIC (Enterococcus faecium): > 64 µg/mL | MIC (Rhodococcus sp.): > 64 µg/mL | GI50 (MCF7): 2.3 µg/mL (≈ 6.38 µM) | EC50 (P388): 5.8 µg/mL (≈ 16.1 µM) | GI50 (BXPC-3): 1.8 µg/mL (≈ 4.99 µM) | GI50 (SF-268): 2 µg/mL (≈ 5.55 µM) | GI50 (NCI-H460): 2 µg/mL (≈ 5.55 µM) | GI50 (KM-20L2): 2.4 µg/mL (≈ 6.66 µM) | GI50 (DU-145): 2.2 µg/mL (≈ 6.1 µM) | MIC (Cryptococcus neoformans [15]): 64 µg/mL (≈ 178 µM) | Activity (Candida albicans [16]): inactive | MBC (Staphylococcus aureus [17]): 8 µg/mL (≈ 22.2 µM) | MIC (Staphylococcus aureus [17]): 4 µg/mL (≈ 11.1 µM) | MBC (Streptococcus pneumoniae [18]): 64 µg/mL (≈ 178 µM) | MIC (Streptococcus pneumoniae [18]): 64 µg/mL (≈ 178 µM) | MBC (Enterococcus faecalis [19]): 32 µg/mL (≈ 88.8 µM) | MIC (Enterococcus faecalis [19]): 2 µg/mL (≈ 5.55 µM) | MBC (Micrococcus luteus [20]): 16 µg/mL (≈ 44.4 µM) | MIC (Micrococcus luteus [20]): 1 µg/mL (≈ 2.77 µM) | Activity (Escherichia coli [21]): inactive | Activity (Enterobacter cloacae [22]): inactive | Activity [23]: inactive | MBC (Neisseria gonorrhoeae [24]): 2 µg/mL (≈ 5.55 µM) | MIC (Neisseria gonorrhoeae [24]): 2 µg/mL (≈ 5.55 µM)
